Source: ChEMBL document CHEMBL1139268, “Camphor sulfonamide derivatives as novel, potent and selective CXCR3 antagonists” (Bioorg Med Chem Lett, 2009)
≈ marks a conversion by molar mass, not a printed value.

Columns and labels:
[1] = target: T1, C-X-C chemokine receptor type 3 (Homo sapiens, UniProt P49682); test: Antagonist activity at human recombinant CXCR3 receptor expressed in CHO-K1 cells assessed as human IP10-induced calcium flux by FLIPR assay; format: functional, cell-based
T1 sequence (P49682 whole entry): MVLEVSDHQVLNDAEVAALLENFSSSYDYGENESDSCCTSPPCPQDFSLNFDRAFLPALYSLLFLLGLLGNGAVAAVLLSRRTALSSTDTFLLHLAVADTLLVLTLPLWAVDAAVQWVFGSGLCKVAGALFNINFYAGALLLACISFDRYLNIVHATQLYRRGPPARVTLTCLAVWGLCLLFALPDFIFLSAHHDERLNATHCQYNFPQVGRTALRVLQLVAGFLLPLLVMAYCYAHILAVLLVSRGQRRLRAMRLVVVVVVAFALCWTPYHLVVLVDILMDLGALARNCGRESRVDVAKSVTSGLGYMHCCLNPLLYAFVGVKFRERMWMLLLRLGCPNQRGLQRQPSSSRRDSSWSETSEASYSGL

[2] = target: T2, C-X-C chemokine receptor type 3 (Mus musculus, UniProt O88410); test: Antagonist activity at mouse recombinant CXCR3 expressed in human U2OS cells; format: functional, cell-based
T2 sequence (O88410 whole entry): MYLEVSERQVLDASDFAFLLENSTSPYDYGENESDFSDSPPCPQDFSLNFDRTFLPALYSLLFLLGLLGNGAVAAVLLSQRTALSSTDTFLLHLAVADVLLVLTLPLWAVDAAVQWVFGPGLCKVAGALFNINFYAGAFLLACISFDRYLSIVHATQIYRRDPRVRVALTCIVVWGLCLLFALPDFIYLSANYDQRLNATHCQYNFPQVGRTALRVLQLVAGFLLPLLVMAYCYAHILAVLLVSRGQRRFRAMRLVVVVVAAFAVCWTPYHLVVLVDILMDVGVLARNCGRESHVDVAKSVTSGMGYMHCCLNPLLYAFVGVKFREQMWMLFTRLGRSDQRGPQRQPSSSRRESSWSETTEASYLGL
Method in brief: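 Human U2OS cells were transiently transduced with a mixture of recombinant BacMam viruses, one expressing murine CXCR3 and one expressing chimeric G-protein Gqi5.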

[3] = Aqueous solubility of the compound; format: physicochemical; conditions: buffer
[4] = Permeability across artificial membrane; format: ADME; conditions: PAMPA; read-out: permeability
[5] = target: T1, C-X-C chemokine receptor type 3; test: Antagonist activity at human recombinant CXCR3 receptor assessed as human IP10-induced calcium mobilization by FLIPR assay; format: functional; conditions: read-out: pA2 (converted)

Compound | IC50 [1] [nM] | also measured
CC1(C)[C@@H]2CC[C@@]1(CS(=O)(=O)N1CCN(c3ncc(Br)cn3)CC1)C(=O)C2 | 631 | –
CC1(C)[C@@H]2CC[C@@]1(CS(=O)(=O)N1CCN(c3nc(Cl)c(C(F)(F)F)cc3Cl)CC1)C(=O)C2 | 316 | –
CC1(C)[C@@H]2CC[C@@]1(CS(=O)(=O)N1CCN(c3ncc(C(F)(F)F)cc3F)CC1)C(=O)C2 | 158 | IC50 [2]: 794 nM
C[C@@H]1CN(S(=O)(=O)C[C@]23CC[C@H](CC2=O)C3(C)C)CCN1c1ncc(C(F)(F)F)cc1F | 501 | –
C[C@H]1CN(S(=O)(=O)C[C@]23CC[C@H](CC2O)C3(C)C)CCN1c1ncc(C(F)(F)F)cc1F (some centres undefined) | 50.1 | IC50 [2]: 158 nM
CC1(O)C[C@H]2CC[C@]1(CS(=O)(=O)N1CCN(c3ccc(C(F)(F)F)cn3)CC1)C2(C)C (some centres undefined) | 200 | –
CC1(C)[C@@H]2CC[C@@]1(CS(=O)(=O)N1CCN(c3ncc(C(F)(F)F)cc3F)[C@H](CO)C1)C(=O)C2 | 316 | solubility [3]: 40 µg/mL (≈ 81 µM); Papp [4]: 56 ×10⁻⁶ cm/s; IC50 [2]: 6310 nM
CC1(C)[C@@H]2CC[C@@]1(CS(=O)(=O)N1CCN(c3ccc(C(F)(F)F)cn3)CC1)C(NS(C)(=O)=O)C2 (some centres undefined) | 631 | –
CCC1CN(S(=O)(=O)C[C@]23CC[C@H](CC2=O)C3(C)C)CCN1c1ccc(C(F)(F)F)cn1 (some centres undefined) | 631 | –
CC1(C)[C@@H]2CC[C@@]1(CS(=O)(=O)N1CCN(c3ncccc3C(F)(F)F)CC1)C(=O)C2 | > 31600 | –
CC1(C)[C@@H]2CC[C@@]1(CS(=O)(=O)N1CCN(c3cc(C(F)(F)F)ccn3)CC1)C(=O)C2 | 25100 | –
C[C@H]1CN(S(=O)(=O)C[C@]23CC[C@H](CC24OCCO4)C3(C)C)CCN1c1ncc(C(F)(F)F)cc1F | 39.8 | IC50 [2]: 1580 nM
C[C@H]1CN(S(=O)(=O)C[C@]23CC[C@H](C[C@H]2O)C3(C)C)CCN1c1ccc(C(F)(F)F)cn1 | 316 | IC50 [2]: 631 nM
C[C@@H]1CN(S(=O)(=O)C[C@]23CC[C@H](CC2=O)C3(C)C)CCN1c1ccc(C(F)(F)F)cn1 | 501 | –
CCNC1C[C@H]2CC[C@]1(CS(=O)(=O)N1CCN(c3ccc(C(F)(F)F)cn3)CC1)C2(C)C (some centres undefined) | 7940 | –
Cc1ccc(N2CCN(S(=O)(=O)C[C@]34CC[C@H](CC3=O)C4(C)C)CC2)nc1 | > 31600 | –
C[C@H]1CN(S(=O)(=O)C[C@]23CC[C@H](CC2=O)C3(C)C)CCN1c1ccc(C(F)(F)F)cn1 | 158 | IC50 [2]: 2510 nM
CC(=O)c1ccc(N2CCN(S(=O)(=O)C[C@]34CC[C@H](CC3=O)C4(C)C)CC2)nc1 | > 31600 | –
CC1(C)[C@@H]2CC[C@@]1(CS(=O)(=O)N1C[C@@H]3C[C@H]1CN3c1ccc(C(F)(F)F)cn1)C(=O)C2 | > 31600 | –
CC1(C)[C@@H]2CC[C@@]1(CS(=O)(=O)N1CCN(c3ccc(C(F)(F)F)cn3)CC1)C(=O)C2 | 251 | IC50 [2]: 1260 nM; Kb [5]: 126 nM
CC1(C)[C@@H]2CC[C@@]1(CS(=O)(=O)N1CCN(c3ccc(C(F)(F)F)cc3F)CC1)C(=O)C2 | 2000 | –
CC(=O)NC1C[C@H]2CC[C@]1(CS(=O)(=O)N1CCN(c3ccc(C(F)(F)F)cn3)CC1)C2(C)C (some centres undefined) | 2000 | –
CC1(C)[C@@H]2CC[C@@]1(CS(=O)(=O)N1CCN(c3ccc(C#N)cn3)CC1)C(=O)C2 | > 31600 | –
CN(CCN(C)S(=O)(=O)C[C@]12CC[C@H](CC1=O)C2(C)C)c1ccc(C(F)(F)F)cn1 | > 31600 | –
CC1(C)[C@@H]2CC[C@@]1(CS(=O)(=O)N1CCN(c3ccc(C(F)(F)F)cn3)CC1)C1(C2)OCCO1 | 200 | –
CC1(C)[C@@H]2CC[C@@]1(CS(=O)(=O)N1CCN(c3ccc(C(F)(F)F)cn3)CC1)C(O)C2 (some centres undefined) | 158 | –
CC1(C)[C@@H]2CC[C@@]1(CS(=O)(=O)N1CCN(c3ncc(C(F)(F)F)cn3)CC1)C(=O)C2 | 316 | –
CC1(C)[C@@H]2CC[C@@]1(CS(=O)(=O)N1CCN(c3ncc(C(F)(F)F)cc3Cl)CC1)C(=O)C2 | 398 | –
CC1(C)[C@@H]2CC[C@@]1(CS(=O)(=O)N1CCN(c3cc4ccccc4cn3)CC1)C(=O)C2 | 15800 | –
C[C@H]1CN(S(=O)(=O)C[C@]23CC[C@H](CC2O)C3(C)C)CCN1c1ccc(C(F)(F)F)cn1 (some centres undefined) | 158 | IC50 [2]: 631 nM

More lines, main results first:

IC50 [1] [nM] | Compound | also measured
251 | CC1(C)[C@@H]2CC[C@@]1(CS(=O)(=O)N1CCN(c3ccc(C(F)(F)F)c(Cl)n3)CC1)C(=O)C2 | –
> 31600 | CC1(C)[C@@H]2CC[C@@]1(CS(=O)(=O)N1CCN(c3ccc([N+](=O)[O-])cn3)CC1)C(=O)C2 | –
5010 | CC1(C)[C@@H]2CC[C@@]1(CS(=O)(=O)N1CCN(c3ccc(C(F)(F)F)nn3)CC1)C(=O)C2 | –
31600 | CC1(C)[C@@H]2CC[C@@]1(CS(=O)(=O)N1CCC(Nc3ccc(C(F)(F)F)cn3)CC1)C(=O)C2 | –
126 | C[C@H]1CN(S(=O)(=O)C[C@]23CC[C@H](CC2=O)C3(C)C)CCN1c1ncc(C(F)(F)F)cn1 | IC50 [2]: 1000 nM
794 | CCNC(=O)NC1C[C@H]2CC[C@]1(CS(=O)(=O)N1CCN(c3ccc(C(F)(F)F)cn3)CC1)C2(C)C (some centres undefined) | –
631 | CC1CN(c2ccc(C(F)(F)F)cn2)CCN1S(=O)(=O)C[C@]12CC[C@H](CC1=O)C2(C)C (some centres undefined) | –
> 31600 | CC(C)C1CN(S(=O)(=O)C[C@]23CC[C@H](CC2=O)C3(C)C)CCN1c1ccc(C(F)(F)F)cn1 (some centres undefined) | –
316 | CC1CN(S(=O)(=O)C[C@]23CC[C@H](CC2=O)C3(C)C)CCN1c1ccc(C(F)(F)F)cn1 (some centres undefined) | –
794 | CC1(C)[C@@H]2CC[C@@]1(CS(=O)(=O)N1CCN(c3ccc(C(F)(F)F)cn3)CC1)C(N)C2 (some centres undefined) | –
6310 | CC1(C)[C@@H]2CC[C@@]1(CS(=O)(=O)N1CCCN(c3ccc(C(F)(F)F)cn3)CC1)C(=O)C2 | –
1580 | CC1(C)[C@@H]2CC[C@]1(CS(=O)(=O)N1CCN(c3ccc(C(F)(F)F)cn3)CC1)C(=O)C2 | –
398 | CC1(C)[C@@H]2CC[C@@]1(CS(=O)(=O)N1CCN(c3ccc(C(F)(F)F)cn3)C(CO)C1)C(=O)C2 (some centres undefined) | –
6310 | C[C@@H]1CN(c2ccc(C(F)(F)F)cn2)[C@@H](C)CN1S(=O)(=O)C[C@]12CC[C@H](CC1=O)C2(C)C | –
> 31600 | CC1(C)[C@@H]2CC[C@@]1(CS(=O)(=O)N1CCN(c3ccccn3)CC1)C(=O)C2 | –
31.6 | C[C@H]1CN(S(=O)(=O)C[C@]23CC[C@H](C[C@@H]2O)C3(C)C)CCN1c1ccc(C(F)(F)F)cn1 | IC50 [2]: 200 nM
794 | CC1(C)[C@@H]2CC[C@@]1(CS(=O)(=O)N1CCN(c3ccc(C(F)(F)F)cn3)CC1)C(F)C2 (some centres undefined) | –
1580 | CC1(C)[C@@H]2CC[C@@]1(CS(=O)(=O)N1CCN(c3ccc(Br)cn3)CC1)C(=O)C2 | –
> 31600 | CC1(C)[C@@H]2CC[C@@]1(CS(=O)(=O)N1CCN(c3ccc(C(F)(F)F)cc3)CC1)C(=O)C2 | –
> 12600 | CC1(C)[C@@H]2CC[C@@]1(CS(=O)(=O)N1CCN(c3nc4ccccc4s3)CC1)C(=O)C2 | –
15800 | CC1(C)[C@@H]2CC[C@@]1(CS(=O)(=O)NC1CCN(c3ccc(C(F)(F)F)cn3)CC1)C(=O)C2 | –
63.1 | C[C@H]1CN(S(=O)(=O)C[C@]23CC[C@H](C[C@H]2O)C3(C)C)CCN1c1ncc(C(F)(F)F)cc1F | IC50 [2]: 1580 nM
3160 | CC1(C)[C@@H]2CC[C@@]1(CS(=O)(=O)N1CCN(c3ncc(C(F)(F)F)cc3[N+](=O)[O-])CC1)C(=O)C2 | –
> 31600 | CC1(C)[C@@H]2CC[C@@]1(CS(=O)(=O)N1CCN(c3ccc(C(F)(F)F)cn3)C(c3ccccc3)C1)C(=O)C2 (some centres undefined) | –
25100 | CC1(C)[C@@H]2CC[C@@]1(CS(=O)(=O)N1CCN(c3cccc(C(F)(F)F)n3)CC1)C(=O)C2 | –
